# PAFAH1B3 FP inh = inhibitors of human PAFAH1B3; inhibition, % at 3.39 µM; 0.28% of 340,000 active; recombinant PAFAH1B3, FP-rhodamine probe, fluorescence polarization;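 active = inhibition above the screen-wide average of all tested compounds plus 3 SD, cut at about 25% in these data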;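 note: 0% = enzyme with DMSO only and 100% = wells lacking PAFAH1B3 protein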
# Target sequence (Q15102 whole entry, looked up): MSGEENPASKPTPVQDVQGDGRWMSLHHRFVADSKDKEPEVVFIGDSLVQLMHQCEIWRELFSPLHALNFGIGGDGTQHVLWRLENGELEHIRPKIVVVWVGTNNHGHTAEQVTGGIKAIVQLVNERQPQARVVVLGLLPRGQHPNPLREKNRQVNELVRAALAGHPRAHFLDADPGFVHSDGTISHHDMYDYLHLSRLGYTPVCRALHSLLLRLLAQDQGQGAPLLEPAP
# PAFAH2 inh = inhibitors of human PAFAH2. recombinant PAFAH2, FP-rhodamine activity probe, fluorescence polarization. inhibition, % at 3.39 µM. Q99487. 0.99% of 340,000 active;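 active = inhibition above the mean over all tested compounds plus 3 SD, cut at about 30% in these data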;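 note: inhibitors block probe labeling of enzyme so polarization drops; 0% = enzyme with DMSO and 100% = wells lacking PAFAH2 protein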
# PAFAH1B2 inh = inhibitors of human PAFAH1B2 | P68402 | recombinant PAFAH1B2, FP-rhodamine activity probe, fluorescence polarization | inhibition, % at 3.39 µM | 1.2% of 340,000 active | AID 492953;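 active = inhibition above the mean of all tested compounds plus 3 SD, cut at about 24% in these data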;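 note: 0% = enzyme with DMSO and 100% = wells lacking PAFAH1B2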
# Target sequence (P68402 whole entry, looked up): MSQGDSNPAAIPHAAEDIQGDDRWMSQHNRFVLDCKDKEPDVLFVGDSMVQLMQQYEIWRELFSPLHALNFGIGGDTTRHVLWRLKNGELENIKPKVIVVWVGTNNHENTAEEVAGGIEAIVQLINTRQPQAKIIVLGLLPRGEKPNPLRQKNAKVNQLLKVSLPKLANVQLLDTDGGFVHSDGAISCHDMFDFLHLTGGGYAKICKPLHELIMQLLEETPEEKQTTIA
# RBBP9 inhibitor = blocks human serine hydrolase RBBP9. recombinant RBBP9, FP-Rh probe fluorescence polarization. inhibition, % at 7.94 µM. 0.2% of 220,000 active;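 active = inhibition above the campaign mean of all tested compounds plus 3 SD, cut at about 14% in these data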;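 note: plate controls were DMSO wells with RBBP9 for no effect and wells lacking RBBP9 protein for full effect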
# Target sequence (O75884 whole entry, looked up): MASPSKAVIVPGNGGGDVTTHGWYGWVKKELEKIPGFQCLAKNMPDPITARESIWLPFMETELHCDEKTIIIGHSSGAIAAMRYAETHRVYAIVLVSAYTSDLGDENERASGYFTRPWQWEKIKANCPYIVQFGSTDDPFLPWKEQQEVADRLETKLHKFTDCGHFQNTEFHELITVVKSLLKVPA
#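 Assay system: recombinant human RBBP9; Reagent: Serine-hydrolase probe FP-Rh, 375 nM pre-mixing; Doses: 7.94 µM single dose, 0.794% DMSO; Incubation: 30 min then 45 min, 25 °C; Detection: fluorescence polarization (mP), excitation 525 nm, emission 598 nm; Evaluation: percent inhibition from mP, scaled between DMSO and no-protein wells.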
# pPAFAH inh = inhibitors of human plasma PAF acetylhydrolase (pPAFAH). 1.5% of 330,000 active. inhibition, % at 3.39 µM. recombinant pPAFAH, FP-rhodamine probe fluorescence polarization. AID 463082;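 active = inhibition above the mean inhibition across the screen plus 3 SD, cut at about 25% in these data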;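 note: inhibitors block binding of the rhodamine activity-based probe so polarization drops; 0% = enzyme with DMSO and 100% = wells lacking pPAFAH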
# RBBP9 confirm = human RBBP9 inhibition, confirmation; recombinant RBBP9, FP-Rh probe fluorescence polarization; 36% of 410 active; shares compounds with RBBP9 inhibitor; inhibition, % at 7.94 µM;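 active = inhibition above the hit cutoff derived for the primary screen, cut at about 15% in these data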;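 note: 0% = RBBP9 with DMSO and 100% = wells lacking RBBP9 protein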
# An asterisk follows results filed as active; . = no result shown. An excerpt weighted towards active compounds, which were near 2.7% of everything screened.
SMILES,PAFAH1B3 FP inh,PAFAH2 inh,PAFAH1B2 inh,RBBP9 inhibitor,pPAFAH inh,RBBP9 confirm
CCOC(=O)C(C)Sc1nc2c(c(-c3cccs3)c1C#N)CCC2 (stereo not given),2.5,-3.6,0.7,-9.5,9.6,.
Cc1nc2scc(-c3ccccc3)c2c(=O)n1N=C1C=CC(=O)C=C1,.,.,.,48.7*,.,58.9*
O=C(CSc1nnc2ccccn12)N1CCOCC1,7.5,-2.3,0.6,14.4*,1.7,8.0
COc1cc(OC)c(OC)cc1/C=N/NC(=O)c1ccc2nc[nH]c2c1,-0.3,-4.3,-0.2,3.5,2.4,.
CC(C)(C)N1CCC1C(N)=O (stereo not given),.,.,.,18.4*,-1.1,1.6
CC(C)n1cc2c(N)ncnc2n1,2.6,-8.3,6.8,.,.,.
COC(=O)c1[nH]c2ccccc2c1NC(=O)C(C)N1CC(C)OC(C)C1 (stereo not given),.,.,.,-2.2,-1.1,.
O=C(c1cccc(NS(=O)(=O)c2ccc(F)c(F)c2)c1)N1CCCCC1,2.4,-4.2,6.4,.,.,.
CCN1CCN(C(c2cccs2)C(C)NC(=O)NC2CCCCC2)CC1 (stereo not given),5.3,1.4,3.9,-4.1,0.5,.
CSc1ccccc1C(=O)C1CCCN(Cc2cnn(-c3ccccc3)c2)C1 (stereo not given),2.0,4.1,1.8,17.7*,2.7,0.1
Cc1ccc(N(CC(=O)N/N=C/c2cc(C)n(-c3ccccc3)c2C)S(C)(=O)=O)c(C)c1,2.0,3.8,-0.6,16.6*,8.9,2.8
Clc1ccc(-c2nn3c(-c4ccccc4)nnc3s2)cc1,-4.8,12.5,3.3,17.4*,10.0,6.0
O=C(Cc1ccc(NC2=NC3CS(=O)(=O)CC3S2)cc1)N1CCN(c2ccc(F)cc2)CC1 (stereo not given),-0.5,2.2,3.2,.,3.5,.
O=c1c2ccccc2[nH]c(=S)n1CCCN1CCOCC1,0.4,6.4,3.9,14.7*,7.4,7.0
O=S(=O)(c1ccccc1)N1CCC(O)(CSc2ccc(Cl)cc2)CC1,3.0,8.3,17.1,-6.8,6.7,.
Cc1cc(N)ccc1-n1c(C)ccc1C,24.0,8.7,5.7,31.3*,33.1*,-55.6
CS(=O)(=O)N(CC(=O)Nc1cccnc1)c1ccc2c(c1)OCCO2,5.0,1.6,2.6,-3.3,5.9,.
O=C(COc1ccc2ccccc2c1)Nc1ccc(Cc2ccncc2)cc1,1.1,-1.4,-0.3,28.3*,-1.3,2.7
COc1cc(C(=O)NCCCn2ccnc2)cc(OC)c1OC,-9.7,1.8,0.0,14.4*,4.7,0.3
O=C(COC(=O)c1cccnc1Cl)Nc1cc(S(=O)(=O)N2CCOCC2)ccc1Cl,2.0,25.3,2.4,.,2.2,.
O=C(NN=C1CCCC1)c1ccccc1OCCOc1ccccc1,1.6,10.8,6.5,23.0*,-0.9,2.6
NNc1nnc2c3cc(F)ccc3n(Cc3ccccc3)c2n1,-5.8,-6.2,0.3,19.6*,2.1,5.5
O=C(Oc1ccc(-c2cnc3ccccc3n2)cc1)c1ccc(Br)o1,-2.5,1.2,0.7,16.9*,-1.3,-4.2
CN(C(=O)c1ccc(NC(=O)C2CCCN(C(=O)OC(C)(C)C)C2)cc1)C1CCCC1 (stereo not given),0.0,1.9,5.4,.,4.9,.
COc1ccc(S(=O)(=O)NCC(=O)N(Cc2ccco2)C(C(=O)NC(C)(C)C)C(C)C)cc1 (stereo not given),0.0,-3.4,3.6,.,-1.9,.
SMILES,PAFAH1B3 FP inh,PAFAH2 inh,PAFAH1B2 inh,RBBP9 inhibitor,pPAFAH inh,RBBP9 confirm
Cc1cccc(CSc2nc3sc(C)c(C)c3c(=O)n2Cc2ccco2)c1,1.0,2.6,0.1,-6.8,22.6,.
CC1=CC(=NOC(=O)/C=C/c2ccccc2)C=C(C)C1=O,-10.4,8.5,-2.5,16.8*,7.6,78.8*
COc1ccc(Nc2nc(OC)nc(OC)n2)cc1,0.7,5.4,-0.8,.,7.4,.
COc1ccccc1CNC(=O)CCS(=O)(=O)Cc1ccc(C)cc1,5.5,-0.8,5.6,.,18.4,.
O=C(Nc1cccc(Cl)c1)Nc1sccc1-c1nc2ccccc2s1,.,.,.,14.7*,1.8,19.4*
COC(=O)c1cc(C(=O)Nc2nnc(C3CC3)s2)cc([N+](=O)[O-])c1,1.1,-0.7,-0.7,-7.2,1.2,.
COc1ccc(NS(=O)(=O)c2cc(NC(=O)c3ccc(=O)[nH]n3)ccc2N2CCOCC2)cc1,3.3,6.5,-2.5,.,-0.4,.
CN(C)S(=O)(=O)c1cccc(NC(=S)N/N=C/c2ccc(O)c(O)c2O)c1,10.9,11.9,8.4,32.1*,.,51.2*
CC(=O)C(=Nc1ccccc1Cl)NNc1ccc(Cl)cc1,10.4,2.8,-0.4,37.5*,14.0,6.0
COc1cc(C(=O)OCC(=O)Nc2ccc(F)cc2F)cc(OC)c1OC,2.0,3.9,1.1,-5.9,-2.8,.
CC(c1ccco1)N(C(=O)c1ccc(Cl)c([N+](=O)[O-])c1)c1ccccn1 (stereo not given),2.5,-7.8,6.1,.,-2.0,.
CCOC(=O)C1=C(SCC(=O)Nc2ccccc2)NC(=O)C(C#N)C12CCCCC2 (stereo not given),2.9,4.1,19.3,14.6*,2.2,8.1
O=C(CSc1ccc2ccccc2n1)c1ccccc1,11.1,0.6,-7.5,17.5*,-2.2,4.2
CCCOc1c(Cl)cc(C(=O)Nc2ccc3c(c2)OCO3)cc1OCC,4.1,-13.6,-4.2,-2.2,7.2,.
O=c1[nH]c2c(s1)C(c1cccnc1)C1C3CCC(C3)C1S2 (stereo not given),9.7,1.3,23.9,4.8,1.8,.
CCC(=O)N/C(=N/c1nc(C)cc(C)n1)Nc1ccc(OC)cc1,7.3,-8.7,-0.4,19.3*,1.2,6.3
O=[N+]([O-])c1ccc(C(=S)N2CCN(c3ccc(F)cc3)CC2)cc1,14.5,11.0,-0.1,14.6*,-4.5,5.7
O=C(Nc1ccccc1)Nc1sccc1-c1nc2ccccc2s1,.,.,.,-0.7,-2.0,.
CCOc1ccc(NC2OCC(O)C(O)C2O)c([N+](=O)[O-])c1 (stereo not given),2.4,7.6,5.6,-6.1,1.9,.
O=C1C(C2=NC(c3ccccn3)C3C(=O)N(c4ccccc4)C(=O)C23)=C(O)c2ccccc21 (stereo not given),3.2,-14.0,0.9,59.5*,-1.2,7.8
COc1ccc(C2=CC(=O)C=CC2=O)cc1,.,.,.,51.2*,.,85.4*
O=C(O)c1ccc(N(Cc2ccccc2)S(=O)(=O)c2ccccc2)cc1,10.8,6.4,4.0,.,4.7,.
COc1ccc2c(c1)c1nc(SCC(C)C)n(CCO)c(=O)c1n2C,1.4,-1.8,2.4,-7.1,-1.6,.
CC1CCc2sc(C(=O)N/N=C/c3ccc([N+](=O)[O-])cc3)cc2C1 (stereo not given),-11.2,-10.9,-4.2,-6.4,1.8,.
CCCn1nc(C(=O)NC2CCCc3ccccc32)c2ccccc2c1=O (stereo not given),9.0,5.0,1.5,-9.0,0.0,.
N#CC1=C(N)Oc2ccc3ccc(O)cc3c2C1c1ccsc1 (stereo not given),113.5*,97.8*,93.2*,53.0*,.,47.2*

# Assay outcomes (PubChem)
